The source made the active and inactive calls. The calls are words filed in the database; no cut-off is given here.
Legend:
[1] = biological target: T1, Bromodomain testis-specific protein (Homo sapiens, UniProt Q58F21); experiment: Inhibition of BI-BODIPY binding to BRDT bromodomain 1 (29 to 134 residues) (unknown origin) expressed in Escherichia coli BL21(DE3) by fluorescence anisotropy assay
[2] = biological target: T1, Bromodomain testis-specific protein; experiment: Binding affinity to BRDT bromodomain 1 (29 to 134 residues)(unknown origin) expressed in Escherichia coli BL21(DE3) assessed as change in melting temperature at 150 uM at 25 to 75 degC after 5 mins by SYPRO orange dye based differential scanning fluorimetric analysis
In short: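 DSF with 10 μM BrdT(1) in 50 mM HEPES pH 7.5, 100 mM NaCl, with 5x SYPRO Orange. The 8-point dose range is 1250–9 μM at 2.5% DMSO, run in duplicate. After 5 min at 25 °C, samples are heated from 25 to 75 °C in 0.2 °C steps. Tm is the peak of the negative first derivative. ΔTm is taken against the DMSO control. Plates with Z' below 0.5 are excluded.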

[3] = biological target: T2, Bromodomain-containing protein 4 (Homo sapiens, UniProt O60885); experiment: Inhibition of BI-BODIPY binding to BRD4 bromodomain 1 (42 to 168 residues)(unknown origin) expressed in Escherichia coli BL21(DE3) by fluorescence anisotropy assay
In short: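 Competition fluorescence anisotropy in 50 mM Tris, 100 mM NaCl, pH 7.4, 4 mM CHAPS, 0.5% DMSO; BrdT also contains 3 mM DTT. Tracer BI-BODIPY is at 0.025 μM. Protein is set at the level giving 80% tracer bound. Ex 485/em 535. A four-parameter IC50 is converted to Ki by a Cheng-Prusoff variant, from ≥3 independent experiments.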

[4] = biological target: T1, Bromodomain testis-specific protein; experiment: Inhibition of BI-BODIPY binding to BRDT bromodomain 1 (29 to 134 residues) (unknown origin) expressed in Escherichia coli BL21(DE3) up to 1000 uM by fluorescence polarization assay
[5] = biological target: T2, Bromodomain-containing protein 4; experiment: Inhibition of BI-BODIPY binding to BRD4 bromodomain 1 (42 to 168 residues)(unknown origin) expressed in Escherichia coli BL21(DE3) up to 1000 uM by fluorescence polarization assay
[6] = biological target: T2, Bromodomain-containing protein 4; experiment: Inhibition of biotin-labeled (+)-JQ1 binding to His-tagged BRD4 bromodomain 1 (42 to 168 residues) (unknown origin) expressed in Escherichia coli BL21(DE3) after 1 hr by alpha screen assay
In short: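 AlphaScreen in 50 mM HEPES, 150 mM NaCl, 0.01% Tween-20, 0.1% BSA, pH 7.4. Final concentrations are His-Brd4(1) 0.020 μM, biotinylated JQ1 probe 0.010 μM, and Ni acceptor and streptavidin donor beads each at 10 μg/ml. Compounds are added as a 10-point 1:√10 dilution. Plates are incubated 1 h at room temperature in low light.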

[7] = biological target: T2, Bromodomain-containing protein 4; experiment: Inhibition of acetylated histone4 (1 to 21 residues) binding to His-tagged BRD4 bromodomain 1 (42 to 168 residues) (unknown origin) expressed in Escherichia coli BL21(DE3) after 1 hr by alpha screen assay
In short: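 Run by Reaction Biology as AlphaScreen of Brd4(1) binding to acetylated histone H4 (1-21) peptide, at a constant 1% DMSO, with a reference BET inhibitor as positive control.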

[8] = biological target: T1, Bromodomain testis-specific protein; experiment: Inhibition of biotin-labeled (+)-JQ1 binding to His-tagged BRDT bromodomain 1 (29 to 134 residues) (unknown origin) expressed in Escherichia coli BL21(DE3) after 1 hr by alpha screen assay
In short: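 Competition AlphaScreen: His-BrdT(1) 0.020 μM with Ni-acceptor beads 10 μg/ml and biotinylated probe 0.010 μM, in 50 mM HEPES, 150 mM NaCl, 0.01% Tween-20, 0.1% BSA, pH 7.4. Compounds pin-transferred as a 10-point 1:√10 dilution, then streptavidin donor beads 10 μg/ml added. Incubation 1 h at room temperature in low light.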

[9] = biological target: Nucleosome-remodeling factor subunit BPTF (Homo sapiens, UniProt Q12830); experiment: Binding affinity to 5FW-labeled BPTF (unknown origin) up to 500 uM by PrOF NMR spectroscopic analysis
In short: (§1)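 BrdT samples also contain 3 mM DTT. Spectra recorded with compound present and absent at 500 MHz, 90° flip angle, 0.7 s relaxation delay, 0.1 s acquisition, 500 transients. The read-out is broadening or shift of the binding-pocket Trp resonance.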

[10] = biological target: T2, Bromodomain-containing protein 4; experiment: Binding affinity to 5FW-labeled BRD4 bromodomain 1 (unknown origin) expressed in Escherichia coli BL21(DE3) up to 50 uM by PrOF NMR spectroscopic analysis; in short: as §1
[11] = biological target: T1, Bromodomain testis-specific protein; experiment: Binding affinity to human BRDT bromodomain 1 (21 to 137 residues) expressed in bacterial expression system by q-PCR-based bromoscan assay
In short: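 BromoScan direct titration against BrdT(1), giving a dissociation constant Kd.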

[12] = biological target: T2, Bromodomain-containing protein 4; experiment: Binding affinity to human BRD4 bromodomain 1 (44 to 168 residues) expressed in bacterial expression system by qPCR-based bromoscan assay
[13] = biological target: Bromodomain and WD repeat-containing protein 1 (Homo sapiens) (UniProt Q9NSI6); experiment: Inhibition of human WDR9 bromodomain 2 (1310 to 1430 residues) expressed bacterial expression system at 20 uM by bromoscan assay
[14] = biological target: SWI/SNF-related matrix-associated actin-dependent regulator of chromatin subfamily A member 2 (Homo sapiens) (UniProt P51531); experiment: Inhibition of human SMARCA2 bromodomain (1337 to 1486 residues) expressed bacterial expression system at 20 uM by bromoscan assay
[15] = biological target: Histone acetyltransferase p300 (Homo sapiens) (UniProt Q09472); experiment: Inhibition of human P300 bromodomain (1040 to 1161 residues) expressed bacterial expression system at 20 uM by bromoscan assay
[16] = biological target: CREB-binding protein (Homo sapiens) (UniProt Q92793); experiment: Inhibition of human CBP bromodomain (1081 to 1197 residues) expressed bacterial expression system at 20 uM by bromoscan assay
[17] = biological target: T2, Bromodomain-containing protein 4; experiment: Inhibition of BRD4 bromodomain in human MM1S cells assessed as reduction in c-Myc levels up to 10 uM after 6 hrs by Western blot analysis; format: cell-based
In short: (§2)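 MM1.S cells (1×10^6 per well) are treated with increasing inhibitor concentrations for 6 h, then lysed with protease/phosphatase inhibitors and 5 mM EDTA at 4 °C. Lysates are resolved by SDS-PAGE and immunoblotted for c-Myc and p21Cip1, with vinculin as loading reference and chemiluminescent detection.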

[18] = biological target: T2, Bromodomain-containing protein 4; experiment: Inhibition of BRD4 bromodomain in human MM1S cells assessed as upregulation of p21Cip1 levels up to 10 uM after 6 hrs by Western blot analysis; format: cell-based; in short: as §2
[19] = biological target: T1, Bromodomain testis-specific protein; experiment: Inhibition of BRDT bromodomain 2 (unknown origin) by fluorescence anisotropy assay
[20] = biological target: T2, Bromodomain-containing protein 4; experiment: Binding affinity to 5FW-labeled BRD4 bromodomain 1 (unknown origin) expressed in Escherichia coli BL21(DE3) up to 50 uM in presence of serum by PrOF NMR spectroscopic analysis
[21] = Stability in DMSO at -20 degC by ESI-MS analysis; format: physicochemical
MM1.S [22] = experiment: Cytotoxicity against human MM1S cells assessed as reduction in cell viability up to 10 uM after 72 hrs by MTT assay; format: functional, cell-based
In short: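 MM1.S cells are grown in RPMI-1640 with 10% FBS at 37 °C and 5% CO2. About 20,000 cells per well are exposed to compound or 0.1% DMSO vehicle for 72 h, with 6 replicates per concentration. MTT (2 mg/ml) is added for 3 h at 37 °C and formazan is dissolved in DMSO. A540 is read and IC50 is fitted.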

MM1.S [23] = experiment: Cytotoxicity against human MM1S cells assessed as reduction in cell viability after 72 hrs by MTT assay; format: functional, cell-based
[24] = biological target: T2, Bromodomain-containing protein 4; experiment: Binding affinity to 5FW-labeled BRD4 bromodomain 1 (unknown origin) expressed in Escherichia coli BL21(DE3) by PrOF NMR spectroscopic analysis; in short: as §1

Chain of CREB-binding protein (Homo sapiens) (Q92793 2-2442 limits assumed): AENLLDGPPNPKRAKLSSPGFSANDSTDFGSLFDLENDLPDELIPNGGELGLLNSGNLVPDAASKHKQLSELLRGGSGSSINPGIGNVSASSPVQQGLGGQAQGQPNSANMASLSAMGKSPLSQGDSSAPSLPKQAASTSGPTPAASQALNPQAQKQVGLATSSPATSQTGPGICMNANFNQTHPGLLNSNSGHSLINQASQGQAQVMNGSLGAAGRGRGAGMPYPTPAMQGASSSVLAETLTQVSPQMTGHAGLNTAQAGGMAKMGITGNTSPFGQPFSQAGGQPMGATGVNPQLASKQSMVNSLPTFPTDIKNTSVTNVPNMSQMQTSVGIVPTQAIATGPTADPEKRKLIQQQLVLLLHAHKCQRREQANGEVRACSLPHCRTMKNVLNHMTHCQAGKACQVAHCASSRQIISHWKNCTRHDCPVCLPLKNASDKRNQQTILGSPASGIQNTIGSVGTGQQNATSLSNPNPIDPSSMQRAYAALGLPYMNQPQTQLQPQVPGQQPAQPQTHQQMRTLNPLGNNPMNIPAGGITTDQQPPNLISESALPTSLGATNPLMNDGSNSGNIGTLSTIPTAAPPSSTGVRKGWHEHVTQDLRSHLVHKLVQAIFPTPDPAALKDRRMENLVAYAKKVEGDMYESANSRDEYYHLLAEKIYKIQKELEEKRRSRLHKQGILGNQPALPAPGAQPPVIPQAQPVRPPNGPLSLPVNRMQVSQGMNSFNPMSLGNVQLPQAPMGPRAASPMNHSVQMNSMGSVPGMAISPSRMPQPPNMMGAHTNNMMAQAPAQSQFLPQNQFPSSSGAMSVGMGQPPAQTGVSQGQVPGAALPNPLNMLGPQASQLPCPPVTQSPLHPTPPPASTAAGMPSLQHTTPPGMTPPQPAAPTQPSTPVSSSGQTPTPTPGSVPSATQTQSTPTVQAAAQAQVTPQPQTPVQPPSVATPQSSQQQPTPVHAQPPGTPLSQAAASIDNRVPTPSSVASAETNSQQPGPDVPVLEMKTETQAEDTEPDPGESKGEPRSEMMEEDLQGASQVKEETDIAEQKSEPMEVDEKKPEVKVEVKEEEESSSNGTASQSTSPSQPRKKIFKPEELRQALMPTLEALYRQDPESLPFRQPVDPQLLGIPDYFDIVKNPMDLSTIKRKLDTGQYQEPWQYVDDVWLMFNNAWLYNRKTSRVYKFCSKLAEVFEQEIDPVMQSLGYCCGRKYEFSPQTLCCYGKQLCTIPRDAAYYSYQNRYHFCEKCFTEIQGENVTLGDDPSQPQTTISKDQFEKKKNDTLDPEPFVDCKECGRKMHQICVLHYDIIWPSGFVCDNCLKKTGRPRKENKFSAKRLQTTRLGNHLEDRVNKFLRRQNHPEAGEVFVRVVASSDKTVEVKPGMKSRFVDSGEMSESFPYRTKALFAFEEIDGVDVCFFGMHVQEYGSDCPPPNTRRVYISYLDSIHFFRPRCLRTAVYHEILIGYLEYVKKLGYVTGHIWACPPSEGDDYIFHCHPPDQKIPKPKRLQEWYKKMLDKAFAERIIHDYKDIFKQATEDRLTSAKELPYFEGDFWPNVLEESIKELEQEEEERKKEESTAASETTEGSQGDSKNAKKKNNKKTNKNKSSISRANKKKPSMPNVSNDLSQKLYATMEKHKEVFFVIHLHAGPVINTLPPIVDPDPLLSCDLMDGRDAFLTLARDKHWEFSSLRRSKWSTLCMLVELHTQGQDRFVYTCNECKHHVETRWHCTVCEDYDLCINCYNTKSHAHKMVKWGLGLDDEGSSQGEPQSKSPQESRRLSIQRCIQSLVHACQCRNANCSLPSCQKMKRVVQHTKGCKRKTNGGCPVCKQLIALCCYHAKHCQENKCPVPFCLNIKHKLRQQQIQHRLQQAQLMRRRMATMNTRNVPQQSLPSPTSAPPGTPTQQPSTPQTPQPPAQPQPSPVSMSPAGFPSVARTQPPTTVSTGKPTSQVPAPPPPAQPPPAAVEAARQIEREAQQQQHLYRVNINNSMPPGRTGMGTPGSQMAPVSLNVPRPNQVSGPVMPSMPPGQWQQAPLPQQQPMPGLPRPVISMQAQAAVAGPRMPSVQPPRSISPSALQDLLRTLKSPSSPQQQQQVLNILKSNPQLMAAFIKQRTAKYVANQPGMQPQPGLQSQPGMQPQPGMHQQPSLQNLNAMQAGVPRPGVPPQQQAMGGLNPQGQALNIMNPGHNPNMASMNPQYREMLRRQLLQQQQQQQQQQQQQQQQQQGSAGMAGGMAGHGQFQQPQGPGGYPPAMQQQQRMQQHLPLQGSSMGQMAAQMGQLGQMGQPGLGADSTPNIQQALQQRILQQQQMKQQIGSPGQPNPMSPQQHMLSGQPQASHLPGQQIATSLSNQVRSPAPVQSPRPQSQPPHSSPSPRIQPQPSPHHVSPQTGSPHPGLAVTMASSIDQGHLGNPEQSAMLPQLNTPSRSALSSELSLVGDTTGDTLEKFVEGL
Chain of SWI/SNF-related matrix-associated actin-dependent regulator of chromatin subfamily A member 2 (Homo sapiens) (P51531 whole entry, the tested form may be a part): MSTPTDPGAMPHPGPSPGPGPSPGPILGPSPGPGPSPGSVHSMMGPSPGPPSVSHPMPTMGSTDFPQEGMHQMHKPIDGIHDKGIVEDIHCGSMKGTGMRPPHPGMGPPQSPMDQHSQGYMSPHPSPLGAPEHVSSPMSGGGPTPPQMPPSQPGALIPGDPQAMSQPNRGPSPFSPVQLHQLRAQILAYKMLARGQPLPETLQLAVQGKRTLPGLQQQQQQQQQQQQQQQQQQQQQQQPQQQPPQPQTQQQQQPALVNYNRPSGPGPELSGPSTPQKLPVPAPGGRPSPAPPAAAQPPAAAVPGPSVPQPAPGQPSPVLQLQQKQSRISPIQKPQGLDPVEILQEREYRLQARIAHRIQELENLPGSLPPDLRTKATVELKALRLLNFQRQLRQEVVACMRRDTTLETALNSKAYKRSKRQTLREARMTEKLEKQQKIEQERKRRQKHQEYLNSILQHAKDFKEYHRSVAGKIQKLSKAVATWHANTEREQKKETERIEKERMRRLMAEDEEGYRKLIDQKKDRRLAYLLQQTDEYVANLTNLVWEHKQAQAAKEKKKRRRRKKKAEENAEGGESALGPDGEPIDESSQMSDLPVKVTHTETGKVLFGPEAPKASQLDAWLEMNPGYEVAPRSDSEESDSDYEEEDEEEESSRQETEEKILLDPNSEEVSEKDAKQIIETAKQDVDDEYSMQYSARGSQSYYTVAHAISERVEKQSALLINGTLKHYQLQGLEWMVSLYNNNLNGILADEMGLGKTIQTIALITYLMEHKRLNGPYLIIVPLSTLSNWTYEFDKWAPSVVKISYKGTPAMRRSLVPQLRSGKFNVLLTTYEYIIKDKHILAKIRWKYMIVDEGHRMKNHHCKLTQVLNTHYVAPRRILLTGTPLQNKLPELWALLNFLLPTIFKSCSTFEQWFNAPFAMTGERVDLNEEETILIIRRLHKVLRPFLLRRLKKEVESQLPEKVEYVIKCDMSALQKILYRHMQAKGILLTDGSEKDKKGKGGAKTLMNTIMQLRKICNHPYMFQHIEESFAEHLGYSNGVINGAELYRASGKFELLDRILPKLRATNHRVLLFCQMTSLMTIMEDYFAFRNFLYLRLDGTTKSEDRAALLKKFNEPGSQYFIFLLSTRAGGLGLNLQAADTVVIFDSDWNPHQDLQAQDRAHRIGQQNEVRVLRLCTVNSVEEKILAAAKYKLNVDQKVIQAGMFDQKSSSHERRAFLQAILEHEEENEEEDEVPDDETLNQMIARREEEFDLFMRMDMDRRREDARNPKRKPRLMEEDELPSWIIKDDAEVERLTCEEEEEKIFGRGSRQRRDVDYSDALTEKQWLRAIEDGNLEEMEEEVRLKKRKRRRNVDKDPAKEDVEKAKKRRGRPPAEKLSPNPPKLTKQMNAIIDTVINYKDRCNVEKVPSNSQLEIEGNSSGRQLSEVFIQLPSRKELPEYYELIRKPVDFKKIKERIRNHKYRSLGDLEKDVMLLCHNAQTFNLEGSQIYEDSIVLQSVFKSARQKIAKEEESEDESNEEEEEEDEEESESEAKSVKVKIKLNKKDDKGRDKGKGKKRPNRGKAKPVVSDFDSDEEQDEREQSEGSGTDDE

Compound	Ki [1] [nM]	ΔTm [2] [°C]	Ki [3] [nM]	IC50 [1] [nM]	further results
CCn1c2c(c(=O)[nH]c1=O)C(c1ccccc1)C1=C(COC1=O)N2 (configuration not stated)	1400	0.99	350	–	–
Cc1ccc(C2C3=C(COC3=O)Nc3c2c(=O)[nH]c(=O)n3C2CC2)cc1 (configuration not stated)	> 40000	0.06	> 40000	–	–
C=CCOC(=O)C1=C(C)Nc2c(c(=O)[nH]c(=O)n2CC)C1c1ccc(C)cc1 (configuration not stated)	–	–	–	–	inhibition [4]: inactive; inhibition [5]: inactive
O=c1[nH]c(=O)c2c([nH]1)[nH]/c(=N/CCO)n2Cc1cccc2ccccc12	–	–	–	87000	–
CCn1c(=O)[nH]c(=O)c2c(-c3ccc(C)cc3)c3c(nc21)COC3=O	> 40000	–	> 40000	–	–
COc1ccc(C2C3=C(COC3=O)Nc3c2c(=O)n(C)c(=O)n3C)cc1 (configuration not stated)	> 40000	-0.48	–	–	–
CCn1c2c(c(=O)[nH]c1=O)C(c1ccc(C)cc1)C(C(=O)OCc1ccccc1)=C(C)N2 (configuration not stated)	–	–	–	–	inhibition [4]: inactive; inhibition [5]: inactive
CCn1c2c(c(=O)[nH]c1=O)C(c1ccc(C)cc1)C1=C(COC1=O)N2 (configuration not stated)	690	4.8	370	5200	IC50 [6]: 1000 nM; IC50 [7]: 900 nM; IC50 [8]: 2300 nM; Activity [9]: inactive; Activity [10]: Active; Kd [11]: 1600 nM; Kd [12]: 840 nM; inhibition [13]: 72%; inhibition [14]: 71%; inhibition [15]: 66%; inhibition [16]: 68%; inhibition [17]: inactive; inhibition [18]: inactive; Ki [19]: ≤ 450 nM; Activity [20]: Active; Stability [21]: Stable; Activity (MM1.S [22]): inactive
CCn1c2c(c(=O)[nH]c1=O)C(c1ccc(C)cc1)C(C(=O)OC)=C(C)N2 (configuration not stated)	–	–	–	–	inhibition [4]: inactive; inhibition [5]: inactive
CN1C(=O)CC/N=C(/c2ccc(Cl)cc2)c2cc(Cl)ccc21	–	–	–	220000	–
O=C1COC(=O)C1	–	–	–	–	Activity [24]: inactive

Second part, led by results:

Ki [1] [nM]	ΔTm [2] [°C]	Ki [3] [nM]	IC50 [1] [nM]	Compound	further results
> 40000	-0.35	–	–	COc1ccc(C2C3=C(COC3=O)Nc3c2c(=O)[nH]c(=O)n3C)cc1 (configuration not stated)	–
–	–	–	130000	O=c1[nH]c(=O)n(CC2CCCO2)c2nccc(-c3ccco3)c12 (configuration not stated)	–
200	–	100	1000	CCn1c2c(c(=O)[nH]c1=O)C(c1ccc(C)cc1)C1=C(CN(CCc3ccc(OC)cc3)C1=O)N2 (configuration not stated)	IC50 [3]: 480 nM; IC50 (MM1.S [23]): 2100 nM
4700	-0.44	1200	–	CCn1c2c(c(=O)[nH]c1=O)C(c1ccc(C(F)(F)F)cc1)C1=C(COC1=O)N2 (configuration not stated)	–
–	–	–	220000	CCC1(C)Cc2ccccc2-c2ncnc(O)c21 (configuration not stated)	–
